Assay results: ChEMBL document CHEMBL5634206, “Chiral hydroxymethyl-1H,3H-pyrrolo[1,2-c]thiazoles: the search for selective p53-activating agents for colorectal cancer therapy” (RSC Med Chem, 2024)

Legend:
[1] = test system: HCT-116; assay: Antiproliferative activity against wildtype p53 expressing human HCT-116 cells assessed as inhibition of cell growth incubated for 48 hrs by SRB assay; type: functional, cell-based
Procedure, shortened: (§1)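 Isogenic HCT116 p53+/+ and p53−/− pair from B. Vogelstein, grown as monolayers in RPMI-1640 with 2 mM L-glutamine and 10% heat-inactivated FBS at 37 °C, 5% CO2. Cells seeded at 5 × 10^3 per well for 24 h, then given serial dilutions from 0.2 to 50 μM for 48 h. IC50 read by sulforhodamine B staining.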

[2] = test system: MDA-MB-231; assay: Antiproliferative activity against human MDA-MB-231 cells assessed as inhibition of cell growth incubated for 48 hrs by SRB assay; type: functional, cell-based; settings: MDA-MB-231, 48 h
Procedure, shortened: (§2)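 MDA-MB-231 and PANC-1 cells grown in high-glucose DMEM (4.5 g L−1) with L-glutamine, sodium pyruvate and 10% heat-inactivated FBS at 37 °C, 5% CO2. After seeding 5 × 10^3 cells per well for 24 h, cells received serial dilutions of 0.2–50 μM for 48 h. IC50 by SRB. Mean ± SD of 3 independent experiments.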

[3] = test system: A-375; assay: Antiproliferative activity against human A-375 cells assessed as inhibition of cell growth incubated for 48 hrs by SRB assay; type: functional, cell-based; settings: A-375, 48 h
Procedure, shortened: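 A375 melanoma cells grown as monolayers in RPMI-1640 with 2 mM L-glutamine and 10% heat-inactivated FBS at 37 °C, 5% CO2. Seeded at 5 × 10^3 cells per well for 24 h, then exposed to serial dilutions (0.2–50 μM) for 48 h. IC50 determined by SRB. Mean ± SD of 3 independent experiments.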

[4] = test system: PANC-1; assay: Antiproliferative activity against human PANC-1 cells assessed as inhibition of cell growth incubated for 48 hrs by SRB assay; type: functional, cell-based; settings: PANC-1, 48 h; procedure, shortened: as §2
[5] = test system: HCT-116; assay: Antiproliferative activity against human HCT-116 cells expressing p53-/- assessed as inhibition of cell growth incubated for 48 hrs by SRB assay; type: functional, cell-based; procedure, shortened: as §1
[6] = test system: HCT-116; assay: Potency index, ratio of test compound IC50 to MANIO IC50 for antiproliferative activity against wildtype p53 expressing human HCT-116 cells assessed as inhibition of cell growth incubated for 48 hrs by SRB assay
[7] = Selectivity ratio of IC50 for antiproliferative activity against human HCT-116 cells expressing p53-/- to IC50 for antiproliferative activity against wildtype p53 expressing human HCT-116 cells; type: functional
[8] = Homo sapiens, HCT-116, 48 h, read-out: IC50

Structure (SMILES) | IC50 [1, 8] [µM] | IC50 [2] [µM] | IC50 [3] [µM] | IC50 [4] [µM] | IC50 [5, 8] [µM] | IC50 ([1]; hct-116) | IC50 ([5]; hct-116) | Ratio IC50 [6] | Ratio IC50 [7]
Cc1c(CO)cc2n1[C@@H](c1ccccc1)SC2 | 6.68 | > 50 | 39.5 | > 50 | > 50 |  |  |  | 
Cc1cc(CO)c2n1[C@@H](c1ccccc1)SC2 | 29.3 |  |  |  | > 50 |  |  |  | 
Cc1c(CO)c(CO)c2n1[C@@H](c1ccccc1)SC2 | 5.11 | > 50 | 14.5 | 33.1 | 51.8 |  |  | 5 | 
Cc1c(CO)cc2n1CSC2 | 28.3 |  |  |  | > 50 |  |  |  | 
COc1cc([C@H]2SCc3c(CO)c(CO)c(C)n32)cc(OC)c1OC | > 50 |  |  |  | > 50 |  |  |  | 
OCc1cn2c(c1CO)CS[C@@H]2c1ccccc1 | 20.3 |  |  |  | > 50 |  |  |  | 
COc1ccc([C@H]2SCc3c(CO)c(CO)c(C)n32)cc1 | 4.61 | > 50 | > 50 | > 50 | > 50 |  |  |  | 
Cc1c(CO)c(CO)c2n1[C@@H](c1ccc(O)cc1)SC2 | 16.6 |  |  |  | > 50 |  |  |  | 
OCc1nn2c(c1CO)CSC2 | > 50 |  |  |  | > 50 |  |  |  | 
Cc1c(CO)c(CO)c2n1[C@@H](c1cccc3ccccc13)SC2 |  |  |  |  |  | Not Determined(Insoluble) | Not Determined(Insoluble) |  | 
Cc1c(CO)c(CO)c2n1[C@@H](c1cccc3cccnc13)SC2 | 7.5 | > 50 | 24.4 | 17.4 | > 50 |  |  |  | 
Cc1c(CO)c(CO)c2n1[C@@H](c1ccccc1)S(=O)(=O)C2 | > 15 |  |  |  | > 50 |  |  |  | 

Now from value to compound, other results behind:

IC50 [1, 8] [µM] | IC50 [2] [µM] | IC50 [3] [µM] | IC50 [4] [µM] | IC50 [5, 8] [µM] | IC50 ([1]; hct-116) | IC50 ([5]; hct-116) | Structure (SMILES) | Ratio IC50 [6] | Ratio IC50 [7]
 | > 50 | 13.2 | 42.1 | 48.2 |  |  | Cc1c(CO)c(CO)c2n1[C@H](c1ccccc1)SC2 |  | ~50
24.3 |  |  |  | 22.2 |  |  | Cc1c(CO)c(CO)c2n1[C@H](c1ccccc1)SC2(C)C |  | 
0.14 | > 50 | > 50 | > 50 | 18.1 |  |  | Cc1cc(CO)c2n1[C@H](c1ccccc1)SC2 |  | 129
33.3 |  |  |  | 46.2 |  |  | Cc1c(CO)c(CO)c2n1[C@@H](C)SC2 |  | 
1.47 | 16.6 | 22.8 | > 50 | 23.5 |  |  | COc1ccc([C@@H]2SCc3c(CO)c(CO)c(C)n32)cc1 |  | 
16.3 |  |  |  | 29.1 |  |  | Cc1c(CO)c(CO)c2n1[C@@H](Cc1ccccc1)SC2 |  | 
0.99 | 24.1 | 11.8 | 35 | 4.33 |  |  | Cc1c(CO)cc2n1[C@H](c1ccccc1)SC2 |  | 
4.43 | > 50 | 36.1 | 20.2 | 32.5 |  |  | Cc1c(CO)c(CO)c2n1[C@@H](c1ccc(F)cc1)SC2 |  | 
31.4 |  |  |  | 42.7 |  |  | Cc1c(CO)c(CO)c2n1[C@H](C)SC2 |  | 
